From ChEMBL document CHEMBL4265871, “Novel alkylated azoles as potent antifungals” (Eur J Med Chem, 2017)
In brackets after ≈: the same amount, converted by molar mass.

Tested on: Candida albicans
Assay: Antifungal activity against Candida albicans ATCC 64124 incubated for 48 hrs by modified CLSI M27-A3 protocol based method
Type: functional
Conditions: ATCC 64124, 48 h

Q: Which MIC50 does the source give for `CCCCC(O)(Cn1cncn1)c1ccc(F)cc1F` (configuration not stated) here?
A: 55.5 µM (≈ 15.6 µg/mL)

Tested on: Candida albicans
Assay: Antifungal activity against ITC and FLC-susceptible Candida albicans ATCC MYA-2876 incubated for 48 hrs by modified CLSI M27-A3 protocol based method
Type: functional
Conditions: ATCC MYA-2876, 48 h
Procedure, shortened: (§1)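 Because these Candida strains show trailing growth, MIC-2 was read, meaning 50% growth inhibition. Caspofungin and voriconazole were tested here; other controls came from earlier work.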

Q: With `CCCCC(O)(Cn1cncn1)c1ccc(F)cc1F` (configuration not stated) as the molecule, how does the MIC50 read?
A: 27.7 µM (≈ 7.79 µg/mL)

Tested on: Candida albicans
Assay: Antifungal activity against ITC and FLC-susceptible Candida albicans ATCC MYA-2310 incubated for 48 hrs by modified CLSI M27-A3 protocol based method
Type: functional
Conditions: ATCC MYA-2310, 48 h

Q: With `CCCCC(O)(Cn1cncn1)c1ccc(F)cc1F` (configuration not stated) as the molecule, how does the MIC50 read?
A: 112 µM (≈ 31.4 µg/mL)

Tested on: Candida albicans
Assay: Antifungal activity against ITC and FLC-resistant Candida albicans ATCC MYA-1003 incubated for 48 hrs by modified CLSI M27-A3 protocol based method
Type: functional
Conditions: ATCC MYA-1003, 48 h
Procedure, shortened: as §1

Q: Which MIC50 does the source give for `CCCCC(O)(Cn1cncn1)c1ccc(F)cc1F` (configuration not stated) here?
A: 13.9 µM (≈ 3.91 µg/mL)

Tested on: Nakaseomyces glabratus
Assay: Antifungal activity against Candida glabrata ATCC 2001 incubated for 48 hrs by modified CLSI M27-A3 protocol based method
Type: functional
Conditions: ATCC 2001, 48 h

Q: For `CCCCC(O)(Cn1cncn1)c1ccc(F)cc1F` (configuration not stated), which MIC50 is on record?
A: 112 µM (≈ 31.4 µg/mL)

Tested on: Pichia kudriavzevii
Assay: Antifungal activity against Candida krusei ATCC 6258 incubated for 48 hrs by modified CLSI M27-A3 protocol based method
Type: functional
Conditions: ATCC 6258, 48 h, read-out: MIC100
Procedure, shortened: (§2)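 For C. albicans ATCC 10231, C. krusei ATCC 6258 and C. parapsilosis ATCC 22019, MIC-0 was read, meaning complete growth inhibition. For azole controls, MIC-2 (50% growth inhibition) was reported instead. Caspofungin and voriconazole were tested here; other controls came from earlier work.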

Q: For `CCCCC(O)(Cn1cncn1)c1ccc(F)cc1F` (configuration not stated), which MIC is on record?
A: 0.21 µM (≈ 0.0591 µg/mL)

Tested on: Candida parapsilosis
Assay: Antifungal activity against Candida parapsilosis ATCC 22019 incubated for 48 hrs by modified CLSI M27-A3 protocol based method
Type: functional
Conditions: Lodderomyces parapsilosis, ATCC 22019, 48 h; read-out: MIC100
Procedure, shortened: as §2

Q: Which MIC does the source give for `CCCCC(O)(Cn1cncn1)c1ccc(F)cc1F` (configuration not stated) here?
A: < 0.11 µM

Tested on: Aspergillus nidulans
Assay: Antifungal activity against Aspergillus nidulans ATCC 38163 incubated for 48 hrs by CLSI M38-A2 protocol based method
Type: functional
Conditions: ATCC 38163, 48 h, read-out: MIC100

Q: Which MIC does the source give for `CCCCC(O)(Cn1cncn1)c1ccc(F)cc1F` (configuration not stated) here?
A: 6.9 µM (≈ 1.94 µg/mL)

Tested on: not listed separately
Assay: Toxicity in human A549 cells assessed as reduction in cell viability incubated for 24 hrs by resazurin dye based assay
Conditions: not given
Procedure, shortened: (§3)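 Toxicity tested in the nucleated lines A549 and BEAS-2B to give EC50 values. Selectivity index is EC50 against the mammalian line divided by the MIC against a given fungal strain.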

Q: With `CCCCC(O)(Cn1cncn1)c1ccc(F)cc1F` (configuration not stated) as the molecule, how does the EC50 at 24 h read?
A: > 31.3 µg/mL

Tested on: not listed separately
Assay: Toxicity in human BEAS2B cells assessed as reduction in cell viability incubated for 24 hrs by resazurin dye based assay
Conditions: BEAS-2B cells
Procedure, shortened: as §3

Q: For `CCCCC(O)(Cn1cncn1)c1ccc(F)cc1F` (configuration not stated), which EC50 at 24 h is on record?
A: 36 µg/mL (≈ 128 µM)

Tested on: not listed separately
Assay: Hemolytic activity in mouse erythrocytes assessed as hemolysis level at 1.95 ug/ml incubated for 1 hr at 37 degC
Type: ADME, cell-based, Erythrocyte
Conditions: read-out: Activity
Procedure, shortened: (§4)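 Mouse erythrocytes incubated 1 h at 37 °C with test agents over 1.95 to 125 µg/mL. Percent lysis is read for each concentration.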

Q: With `CCCCC(O)(Cn1cncn1)c1ccc(F)cc1F` (configuration not stated) as the molecule, how does the hemolysis at 1 h, 1.95 ug/ml read?
A: 0%

Tested on: not listed separately
Assay: Hemolytic activity in mouse erythrocytes assessed as hemolysis level at 3.9 ug/ml incubated for 1 hr at 37 degC
Type: ADME, cell-based, Erythrocyte
Conditions: read-out: Activity
Procedure, shortened: as §4

Q: Which hemolysis at 1 h, 3.9 ug/ml does the source give for `CCCCC(O)(Cn1cncn1)c1ccc(F)cc1F` (configuration not stated) here?
A: 0%

Tested on: not listed separately
Assay: Hemolytic activity in mouse erythrocytes assessed as hemolysis level at 7.8 ug/ml incubated for 1 hr at 37 degC
Type: ADME, cell-based, Erythrocyte
Conditions: read-out: Activity
Procedure, shortened: as §4

Q: For `CCCCC(O)(Cn1cncn1)c1ccc(F)cc1F` (configuration not stated), which hemolysis at 1 h, 7.8 ug/ml is on record?
A: 0%

Tested on: not listed separately
Assay: Hemolytic activity in mouse erythrocytes assessed as hemolysis level at 31.3 ug/ml incubated for 1 hr at 37 degC
Type: ADME, cell-based, Erythrocyte
Conditions: read-out: Activity
Procedure, shortened: as §4

Q: Which hemolysis at 1 h, 31.3 ug/ml does the source give for `CCCCC(O)(Cn1cncn1)c1ccc(F)cc1F` (configuration not stated) here?
A: 3.7%

Tested on: not listed separately
Assay: Selectivity index, ratio of EC50 for toxicity in human BEAS2B cells to MIC50 for antifungal activity against Candida albicans ATCC 64124
Type: cell-based
Conditions: BEAS-2B cells, read-out: Selectivity Index
Procedure, shortened: (§5)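 Selectivity index is the EC50 against the mammalian line (A549 or BEAS-2B) divided by the MIC against the given fungal strain.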

Q: For `CCCCC(O)(Cn1cncn1)c1ccc(F)cc1F` (configuration not stated), which selectivity ratio is on record?
A: 2

Tested on: not listed separately
Assay: Selectivity index, ratio of EC50 for toxicity in human BEAS2B cells to MIC100 for antifungal activity against Candida albicans ATCC 10231
Type: cell-based
Conditions: BEAS-2B cells, read-out: Selectivity Index
Procedure, shortened: as §5

Q: With `CCCCC(O)(Cn1cncn1)c1ccc(F)cc1F` (configuration not stated) as the molecule, how does the selectivity ratio read?
A: 19

Tested on: not listed separately
Assay: Selectivity index, ratio of EC50 for toxicity in human A549 cells to MIC50 for antifungal activity against Candida albicans ATCC 64124
Type: cell-based
Conditions: read-out: Selectivity Index
Procedure, shortened: as §5

Q: Which selectivity ratio does the source give for `CCCCC(O)(Cn1cncn1)c1ccc(F)cc1F` (configuration not stated) here?
A: 2

Tested on: not listed separately
Assay: Selectivity index, ratio of EC50 for toxicity in human A549 cells to MIC50 for antifungal activity against ITC and FLC-susceptible Candida albicans ATCC MYA-2876
Type: cell-based
Conditions: read-out: Selectivity Index
Procedure, shortened: as §5

Q: For `CCCCC(O)(Cn1cncn1)c1ccc(F)cc1F` (configuration not stated), which selectivity ratio is on record?
A: 4

Tested on: not listed separately
Assay: Selectivity index, ratio of EC50 for toxicity in human BEAS2B cells to MIC50 for antifungal activity against ITC and FLC-susceptible Candida albicans ATCC MYA-2876
Type: cell-based
Conditions: BEAS-2B cells, read-out: Selectivity Index
Procedure, shortened: (§6)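 Ratio of the compound's EC50 against BEAS-2B cells to its MIC against the named C. albicans strain. […] For C. albicans strains other than ATCC 10231, trailing growth meant MIC-2 was taken, meaning 50% growth inhibition.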

Q: Which selectivity ratio does the source give for `CCCCC(O)(Cn1cncn1)c1ccc(F)cc1F` (configuration not stated) here?
A: 5

Tested on: not listed separately
Assay: Selectivity index, ratio of EC50 for toxicity in human A549 cells to MIC50 for antifungal activity against ITC and FLC-resistant Candida albicans ATCC MYA-90819
Type: cell-based
Conditions: read-out: Selectivity Index
Procedure, shortened: as §5

Q: Which selectivity ratio does the source give for `CCCCC(O)(Cn1cncn1)c1ccc(F)cc1F` (configuration not stated) here?
A: 2

Tested on: not listed separately
Assay: Selectivity index, ratio of EC50 for toxicity in human BEAS2B cells to MIC50 for antifungal activity against ITC and FLC-susceptible Candida albicans ATCC MYA-2310
Type: cell-based
Conditions: BEAS-2B cells, read-out: Selectivity Index
Procedure, shortened: as §6

Q: With `CCCCC(O)(Cn1cncn1)c1ccc(F)cc1F` (configuration not stated) as the molecule, how does the selectivity ratio read?
A: 1

Tested on: not listed separately
Assay: Selectivity index, ratio of EC50 for toxicity in human A549 cells to MIC50 for antifungal activity against ITC and FLC-resistant Candida albicans ATCC 1237
Type: cell-based
Conditions: read-out: Selectivity Index
Procedure, shortened: as §5

Q: With `CCCCC(O)(Cn1cncn1)c1ccc(F)cc1F` (configuration not stated) as the molecule, how does the selectivity ratio read?
A: 2

Tested on: not listed separately
Assay: Selectivity index, ratio of EC50 for toxicity in human BEAS2B cells to MIC50 for antifungal activity against ITC and FLC-resistant Candida albicans ATCC 1237
Type: cell-based
Conditions: BEAS-2B cells, read-out: Selectivity Index
Procedure, shortened: as §5

Q: For `CCCCC(O)(Cn1cncn1)c1ccc(F)cc1F` (configuration not stated), which selectivity ratio is on record?
A: 2

Tested on: not listed separately
Assay: Selectivity index, ratio of EC50 for toxicity in human A549 cells to MIC50 for antifungal activity against ITC and FLC-resistant Candida albicans ATCC MYA-1003
Type: cell-based
Conditions: read-out: Selectivity Index
Procedure, shortened: as §5

Q: For `CCCCC(O)(Cn1cncn1)c1ccc(F)cc1F` (configuration not stated), which selectivity ratio is on record?
A: 8

Tested on: not listed separately
Assay: Selectivity index, ratio of EC50 for toxicity in human BEAS2B cells to MIC50 for antifungal activity against ITC and FLC-resistant Candida albicans ATCC MYA-1003
Type: cell-based
Conditions: BEAS-2B cells, read-out: Selectivity Index
Procedure, shortened: as §5

Q: Which selectivity ratio does the source give for `CCCCC(O)(Cn1cncn1)c1ccc(F)cc1F` (configuration not stated) here?
A: 9

Tested on: not listed separately
Assay: Selectivity index, ratio of EC50 for toxicity in human BEAS2B cells to MIC50 for antifungal activity against Candida glabrata ATCC 2001
Type: cell-based
Conditions: BEAS-2B cells, read-out: Selectivity Index
Procedure, shortened: as §5

Q: For `CCCCC(O)(Cn1cncn1)c1ccc(F)cc1F` (configuration not stated), which selectivity ratio is on record?
A: 1

Tested on: not listed separately
Assay: Selectivity index, ratio of […] for toxicity in human BEAS2B cells to MIC50 for antifungal activity against Aspergillus flavus ATCC MYA-3631
Type: cell-based
Conditions: BEAS-2B cells, read-out: Selectivity Index

Q: With `CCCCC(O)(Cn1cncn1)c1ccc(F)cc1F` (configuration not stated) as the molecule, how does the selectivity ratio read?
A: 2

Tested on: not listed separately
Assay: Selectivity index, ratio of […] for toxicity in human A549 cells to MIC50 for antifungal activity against Aspergillus nidulans ATCC 38163
Type: cell-based
Conditions: read-out: Selectivity Index

Q: Which selectivity ratio does the source give for `CCCCC(O)(Cn1cncn1)c1ccc(F)cc1F` (configuration not stated) here?
A: 16

Tested on: not listed separately
Assay: in vitro
Conditions: mouse, mouse erythrocytes

Q: Which hemolysis at 1 h, 62.5 ug/ml does the source give for `CCCCC(O)(Cn1cncn1)c1ccc(F)cc1F` (configuration not stated) here?
A: 0%

Tested on: not listed separately
Assay: Selectivity index, ratio of EC50 for toxicity in human A549 cells to MIC50 for antifungal activity against Candida krusei ATCC 6258
Conditions: not given

Q: For `CCCCC(O)(Cn1cncn1)c1ccc(F)cc1F` (configuration not stated), which selectivity ratio is on record?
A: 522

Tested on: not listed separately
Assay: Selectivity index, ratio of EC50 for toxicity in human BEAS2B cells to MIC50 for antifungal activity against Candida krusei ATCC 6258
Conditions: BEAS-2B cells

Q: For `CCCCC(O)(Cn1cncn1)c1ccc(F)cc1F` (configuration not stated), which selectivity ratio is on record?
A: 600

Tested on: not listed separately
Assay: Selectivity index, ratio of EC50 for toxicity in human A549 cells to MIC for antifungal activity against Candida parapsilosis ATCC 22019
Conditions: not given

Q: For `CCCCC(O)(Cn1cncn1)c1ccc(F)cc1F` (configuration not stated), which selectivity ratio is on record?
A: 1040
